ChEMBL document CHEMBL3997803, “Accepting the Invitation to Open Innovation in Malaria Drug Discovery: Synthesis, Biological Evaluation, and Investigation on the Structure-Activity Relationships of Benzo[b]thiophene-2-carboxamides as Antimalarial Agents” (J Med Chem, 2017)
Active and inactive are the calls of the source. The calls are words filed in the database; no cut-off is given here.

Columns and labels:
Plasmodium falciparum [1] = assay: Anti-parasitic activity against CQ-resistant Plasmodium falciparum W2 assessed as growth inhibition by measuring increase in LDH release after 72 hrs by spectrophotometric method; assay type: functional; details: W2, 72 h
Outline: (§1)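 Asynchronous cultures (parasitemia 1–1.5%, 1% final hematocrit, human A+ RBCs) in RPMI 1640 with 1% AlbuMax, 0.01% hypoxanthine, 20 mM HEPES, 2 mM glutamine. Serial dilutions from DMSO stocks (final DMSO <1%). IC50 as mean ± SD of ≥3 experiments in duplicate.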

Plasmodium falciparum [2] = assay: Anti-parasitic activity against CQ-sensitive Plasmodium falciparum D10 assessed as growth inhibition by measuring increase in LDH release after 72 hrs by spectrophotometric method; assay type: functional; details: D10, 72 h; outline: as §1
HMEC-1 = assay: Antiproliferative activity against SV40 large T-antigen 38 immortalized HMEC1 cells after 72 hrs by MTT assay; assay type: cell-based; details: Homo sapiens, HMEC-1, 72 h
Outline: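 HMEC-1 cells (SV40 large T-antigen immortalized) grown in MCDB 131 with 10% fetal calf serum, 10 ng/mL EGF, 1 μg/mL hydrocortisone, 2 mM glutamine, penicillin/streptomycin, 20 mM Hepes. Treated with serial dilutions for 72 h; proliferation read by MTT. IC50 = dose inhibiting growth 50%; mean and SD of at least three experiments in duplicate.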

[3] = Selectivity index, ratio of IC50 for SV40 large T-antigen 38 immortalized HMEC1 cells to IC50 for CQ-sensitive Plasmodium falciparum D10; assay type: toxicity; details: human, read-out: Ratio IC50
[4] = Selectivity index, ratio of IC50 for SV40 large T-antigen 38 immortalized HMEC1 cells to IC50 for CQ-resistant Plasmodium falciparum W2; assay type: toxicity; details: human, read-out: Ratio IC50
[5] = Half-life in human liver microsomes at 1 uM in presence of NADPH by HPLC-MS/MS method; assay type: ADME, microsome
Escherichia coli [6] = assay: Inhibition of Escherichia coli ClpB ATP hydrolysis activity at 1.7 uM after 15 mins by spectrophotometric method
Outline: (§2)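 E. coli ClpB (concentration as monomer) assayed at 37 °C in 100 mM Tris/HCl pH 8, 1 mM DTT, 1 mM EDTA, 10 mM MgCl2. Reaction started by adding ClpB to buffer holding compound (DMSO stock diluted in buffer) and 4 mM ATP. Inorganic phosphate released from ATP quantified; matching DMSO amounts as controls.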

[7] = Stability of the compound in RPMI 1640 medium at 1 uM up to 24 hrs by HPLC-MS/MS method; assay type: physicochemical
Escherichia coli [8] = assay: Inhibition of Escherichia coli ClpB ATP hydrolysis activity at 2 uM after 15 mins by spectrophotometric method; outline: as §2
[9] = Inhibition of recombinant histidine-tagged Plasmodium falciparum choline kinase expressed in Escherichia coli using choline as substrate after 30 mins by HTRF method
Plasmodium falciparum [10] = assay: Antiparasitic activity against Plasmodium falciparum 3D7 infected in erythrocytes after 72 hrs by SYBR Green 1 dye-based assay; assay type: functional, cell-based; details: 3D7, 72 h
Escherichia coli [11] = assay: Inhibition of Escherichia coli ClpB ATP hydrolysis activity at 1.5 uM after 15 mins by spectrophotometric method; outline: as §2
Escherichia coli [12] = assay: Inhibition of Escherichia coli ClpB ATP hydrolysis activity at 1.5 uM preincubated for 21 mins followed by ATP addition by spectrophotometric method
Outline: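 E. coli ClpB ATPase in 100 mM Tris/HCl pH 8, 1 mM DTT, 1 mM EDTA, 10 mM MgCl2, 37 °C. ClpB and compound (DMSO stock diluted in buffer) combined first; reaction started by adding ATP. ATP hydrolysis followed as inorganic phosphate generated; equivalent DMSO amounts served as controls.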

| Compound | IC50 (Plasmodium falciparum [1]) | IC50 (Plasmodium falciparum [2]) | other results |
| --- | --- | --- | --- |
| CC1CN(C(=O)c2sc3ccccc3c2Cl)CC(C)O1 (stereo unspecified) | 0.26 µM |  |  |
| CCN(CC)C(=O)c1sc2ccccc2c1Cl | > 15 µM | > 15 µM |  |
| O=C(c1cc2ccccc2s1)N1CCOCC1 | > 15 µM | > 15 µM |  |
| Cc1ccc2c(Cl)c(C(=O)N3C[C@@H](C)O[C@@H](C)C3)sc2c1 | 0.596 µM | 0.086 µM | IC50 (HMEC-1): 201 µM; selectivity ratio [3]: 250 to 5000; selectivity ratio [4]: 250 to 5000 |
| CC(=O)N1CCN(C(=O)c2cc3ccccc3s2)CC1 | 7.75 µM | 10.9 µM |  |
| C[C@@H]1CN(C(=O)c2sc3ccccc3c2OCc2ccc(F)c(F)c2)C[C@H](C)O1 | 0.747 µM | 0.141 µM | IC50 (HMEC-1): 97 µM; selectivity ratio [3]: 250 to 5000; selectivity ratio [4]: 250 to 5000 |
| Cc1c(C(=O)N2C[C@@H](C)O[C@@H](C)C2)sc2ccccc12 | 0.753 µM | 0.226 µM | IC50 (HMEC-1): 142 µM; half-life at 1 µM [5]: 44 min; inhibition (Escherichia coli [6]): inactive; selectivity ratio [3]: 250 to 5000; selectivity ratio [4]: 250 to 5000 |
| C[C@@H]1CN(C(=O)c2cc3ccccc3s2)C[C@H](C)N1 | > 15 µM | > 15 µM |  |
| O=C(NC12CC3CC(CC(C3)C1)C2)c1sc2ccccc2c1Cl | > 15 µM | > 15 µM |  |
| C[C@@H]1CN(C(=O)c2sc3c(Cl)c(Cl)ccc3c2Cl)C[C@H](C)O1 | 7.44 µM | 2.22 µM |  |
| C[C@@H]1CN(C(=O)c2sc3ccccc3c2Cl)C[C@H](C)O1 | 0.184 µM | 0.037 µM | IC50 (HMEC-1): 195 µM; half-life at 1 µM [5]: 40 min; Stability [7]: Stable; inhibition (Escherichia coli [8]): inactive; selectivity ratio [3]: 250 to 5000; selectivity ratio [4]: 250 to 5000; IC50 [9]: 6.3 µM; EC50 (Plasmodium falciparum [10]): 0.3 µM |
| C[C@@H]1CN(C(=O)c2cc3ccccc3[nH]2)C[C@H](C)O1 | > 15 µM | > 15 µM |  |
| O=C(Nc1ccccc1)c1sc2ccccc2c1Cl | > 15 µM | > 15 µM |  |
| CCN(CC)CCCC(C)Nc1ccnc2cc(Cl)ccc12 (stereo unspecified) [CHLOROQUINE] |  |  | IC50 (HMEC-1): > 100 µM |
| O=C(c1sc2ccccc2c1Cl)N1CCCCC1 | > 15 µM | > 15 µM |  |
| CC1CC(C)CN(C(=O)c2sc3ccccc3c2Cl)C1 (stereo unspecified) | 0.461 µM | 0.1 µM | IC50 (HMEC-1): 149 µM; selectivity ratio [3]: 250 to 5000; selectivity ratio [4]: 250 to 5000 |
| C[C@@H]1CN(C(=O)c2sc3cc(Cl)ccc3c2Cl)C[C@H](C)O1 | 2.09 µM | 0.407 µM |  |
| C[C@@H]1CN(C(=O)c2sc3ccccc3c2Cl)C[C@@H](C)O1 | 2.69 µM | 0.645 µM | IC50 (HMEC-1): 154 µM; selectivity ratio [3]: 250 to 5000; selectivity ratio [4]: 250 to 5000 |
| CCc1c(C(=O)N2C[C@@H](C)O[C@@H](C)C2)sc2ccccc12 | 2.31 µM | 0.682 µM |  |

| Compound | IC50 (Plasmodium falciparum [1]) | IC50 (Plasmodium falciparum [2]) | other results |
| --- | --- | --- | --- |
| C[C@@H]1CN(C(=O)c2sc3ccccc3c2OCc2ccc(Cl)cc2)C[C@H](C)O1 | 0.728 µM | 0.186 µM | IC50 (HMEC-1): 48 µM; selectivity ratio [3]: 250 to 5000; selectivity ratio [4]: 250 to 5000 |
| C[C@@H]1CN(C(=O)c2sc3cc(F)ccc3c2Cl)C[C@H](C)O1 | 0.455 µM | 0.074 µM | Stability [7]: Stable |
| C[C@@H]1CN(C(=O)c2sc3ccccc3c2N)C[C@H](C)O1 | > 15 µM | 8.76 µM |  |
| C[C@@H]1CN(C(=O)c2cc3ccccc3s2)C[C@H](C)O1 | 8.54 µM | 1.82 µM |  |
| CC1CN(C(=O)c2cc3ccccc3o2)CC(C)N1 (stereo unspecified) | > 15 µM | > 15 µM |  |
| CC1CN(C(=O)c2sc3ccccc3c2Cl)CC(C)N1 (stereo unspecified) | 14.7 µM | 4.91 µM |  |
| C[C@@H]1CN(C(=O)c2sc3ccccc3c2OCc2ccccc2)C[C@H](C)O1 | 0.142 µM | 0.038 µM | IC50 (HMEC-1): 73 µM; half-life at 1 µM [5]: 2.1 min; inhibition (Escherichia coli [11]): inactive; inhibition (Escherichia coli [12]): inactive; selectivity ratio [3]: 250 to 5000; selectivity ratio [4]: 250 to 5000 |
| O=C(Nc1ccncc1)c1sc2ccccc2c1Cl | > 15 µM | > 15 µM | Stability [7]: Stable |
| C[C@@H]1CN(C(=O)c2cc3ccccc3o2)C[C@H](C)O1 | > 15 µM | > 15 µM |  |
| CN1CCN(C(=O)c2cc3ccccc3s2)CC1 | > 15 µM | > 15 µM |  |
| O=C(Nc1ccccn1)c1sc2ccccc2c1Cl | > 15 µM | > 15 µM |  |
| C[C@@H]1CN(C(=O)c2sc3ccccc3c2NCc2ccccc2)C[C@H](C)O1 | 9.77 µM | 2.62 µM |  |
| COc1c(C(=O)N2C[C@@H](C)O[C@@H](C)C2)sc2ccccc12 | 1.73 µM | 0.429 µM |  |
| C[C@@H]1CN(C(=O)c2sc3ccccc3c2O)C[C@H](C)O1 | > 15 µM | > 15 µM |  |
| O=C(c1sc2ccccc2c1Cl)N1CCOCC1 | > 15 µM | > 15 µM |  |
| C[C@@H]1CN(C(=O)c2nc3ccccc3s2)C[C@H](C)O1 | > 15 µM | 9.79 µM |  |
| COc1ccc(COc2c(C(=O)N3C[C@@H](C)O[C@@H](C)C3)sc3ccccc23)cc1 | 0.877 µM | 0.146 µM | IC50 (HMEC-1): 83 µM; selectivity ratio [3]: 250 to 5000; selectivity ratio [4]: 250 to 5000 |
| CC1CN(C(=O)c2cc3ccccc3[nH]2)CC(C)N1 (stereo unspecified) | > 15 µM | > 15 µM |  |
